# System: Klebsiella pneumoniae
# Experiment: Synergistic antibacterial activity against Klebsiella pneumoniae 761/1723 producing KPC-3 assessed as cefepime MIC at 4 ug/ml by broth microdilution method
# Type: functional
# Conditions: dose 4 µg/ml
# Procedure, shortened: (§1)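 Broth microdilution per CLSI guidelines, using custom frozen panels. […] Each partner drug was also tested alone. MICs were run in triplicate and the modal value is reported.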
row,Compound,MIC [mg/L]
1,O=C(NNC(=O)[C@@H]1CC[C@@H]2CN1C(=O)N2OS(=O)(=O)O)[C@@H]1CCCNC1 [ZIDEBACTAM],≤ 0.12

# System: Klebsiella pneumoniae
# Experiment: Synergistic antibacterial activity against Klebsiella pneumoniae CAV 1543 producing OXA-48 assessed as meropenem MIC at 8 ug/ml by broth microdilution method
# Type: functional
# Conditions: dose 8 µg/ml
row,Compound,MIC [mg/L]
1,O=C(NNC(=O)[C@@H]1CC[C@@H]2CN1C(=O)N2OS(=O)(=O)O)[C@@H]1CCCNC1 [ZIDEBACTAM],≤ 0.12

# System: Klebsiella pneumoniae
# Experiment: Synergistic antibacterial activity against Klebsiella pneumoniae 977/1916 producing KPC-3 assessed as meropenem MIC at 4 ug/ml by broth microdilution method
# Type: functional
# Conditions: dose 4 µg/ml
row,Compound,MIC [mg/L]
1,O=C(NNC(=O)[C@@H]1CC[C@@H]2CN1C(=O)N2OS(=O)(=O)O)[C@@H]1CCCNC1 [ZIDEBACTAM],≤ 0.12

# System: Klebsiella pneumoniae
# Experiment: Synergistic antibacterial activity against Klebsiella pneumoniae 776/1742 producing KPC-2 assessed as cefepime MIC at 8 ug/ml by broth microdilution method
# Type: functional
# Conditions: dose 8 µg/ml
row,Compound,MIC [mg/L]
1,O=C(NNC(=O)[C@@H]1CC[C@@H]2CN1C(=O)N2OS(=O)(=O)O)[C@@H]1CCCNC1 [ZIDEBACTAM],≤ 0.12

# System: Escherichia coli
# Experiment: Synergistic antibacterial activity against Escherichia coli DH10B assessed as cefepime MIC at 8 ug/ml by broth microdilution method
# Type: functional
# Conditions: dose 8 µg/ml
row,Compound,MIC [mg/L]
1,O=C(NNC(=O)[C@@H]1CC[C@@H]2CN1C(=O)N2OS(=O)(=O)O)[C@@H]1CCCNC1 [ZIDEBACTAM],≤ 0.12

# System: Klebsiella pneumoniae
# Experiment: Synergistic antibacterial activity against Klebsiella pneumoniae 1354/2241 producing KPC-3 assessed as meropenem MIC at 8 ug/ml by broth microdilution method
# Type: functional
# Conditions: dose 8 µg/ml
# Procedure, shortened: as §1
row,Compound,MIC [mg/L]
1,O=C(NNC(=O)[C@@H]1CC[C@@H]2CN1C(=O)N2OS(=O)(=O)O)[C@@H]1CCCNC1 [ZIDEBACTAM],≤ 0.12

# System: Escherichia coli
# Experiment: Synergistic antibacterial activity against Escherichia coli DH10B transfected with pBC SK (-) KPC-2 assessed as cefepime MIC at 4 ug/ml by broth microdilution method
# Type: functional
# Conditions: dose 4 µg/ml
row,Compound,MIC [mg/L]
1,O=C(NNC(=O)[C@@H]1CC[C@@H]2CN1C(=O)N2OS(=O)(=O)O)[C@@H]1CCCNC1 [ZIDEBACTAM],≤ 0.12

# System: Escherichia coli
# Experiment: Synergistic antibacterial activity against Escherichia coli DH10B transfected with pBC SK (-) OXA-48 assessed as cefepime MIC at 4 ug/ml by broth microdilution method
# Type: functional
# Conditions: dose 4 µg/ml
# Procedure, shortened: as §1
row,Compound,MIC [mg/L]
1,O=C(NNC(=O)[C@@H]1CC[C@@H]2CN1C(=O)N2OS(=O)(=O)O)[C@@H]1CCCNC1 [ZIDEBACTAM],≤ 0.12

# System: Acinetobacter baumannii
# Experiment: Synergistic antibacterial activity against Acinetobacter baumannii PR448 producing OXA-23 assessed as meropenem MIC at 8 ug/ml by broth microdilution method
# Type: functional
# Conditions: dose 8 µg/ml
row,Compound,MIC [mg/L]
1,O=C(NNC(=O)[C@@H]1CC[C@@H]2CN1C(=O)N2OS(=O)(=O)O)[C@@H]1CCCNC1 [ZIDEBACTAM],> 16

# System: Acinetobacter baumannii
# Experiment: Synergistic antibacterial activity against Acinetobacter baumannii PR323 producing OXA-24/40 assessed as cefepime MIC at 8 ug/ml by broth microdilution method
# Type: functional
# Conditions: dose 8 µg/ml
row,Compound,MIC [mg/L]
1,O=C(NNC(=O)[C@@H]1CC[C@@H]2CN1C(=O)N2OS(=O)(=O)O)[C@@H]1CCCNC1 [ZIDEBACTAM],4

# System: Acinetobacter baumannii
# Experiment: Synergistic antibacterial activity against ADC deleted Acinetobacter baumannii transfected with pWH1266 OXA-23 assessed as cefepime MIC at 8 ug/ml by broth microdilution method
# Type: functional
# Conditions: dose 8 µg/ml
row,Compound,MIC [mg/L]
1,O=C(NNC(=O)[C@@H]1CC[C@@H]2CN1C(=O)N2OS(=O)(=O)O)[C@@H]1CCCNC1 [ZIDEBACTAM],16

# System: Klebsiella pneumoniae
# Experiment: Synergistic antibacterial activity against Klebsiella pneumoniae 935/1884 producing KPC-3 assessed as meropenem MIC at 8 ug/ml by broth microdilution method
# Type: functional
# Conditions: dose 8 µg/ml
row,Compound,MIC [mg/L]
1,O=C(NNC(=O)[C@@H]1CC[C@@H]2CN1C(=O)N2OS(=O)(=O)O)[C@@H]1CCCNC1 [ZIDEBACTAM],≤ 0.12

# System: Acinetobacter baumannii
# Experiment: Synergistic antibacterial activity against Acinetobacter baumannii PR420 producing OXA-23/24/40 assessed as cefepime MIC at 4 ug/ml by broth microdilution method
# Type: functional
# Conditions: dose 4 µg/ml
row,Compound,MIC [mg/L]
1,O=C(NNC(=O)[C@@H]1CC[C@@H]2CN1C(=O)N2OS(=O)(=O)O)[C@@H]1CCCNC1 [ZIDEBACTAM],> 16

# System: Escherichia coli
# Experiment: Synergistic antibacterial activity against Escherichia coli DH10B transfected with pBC SK (-) OXA-48 assessed as meropenem MIC at 4 ug/ml by broth microdilution method
# Type: functional
# Conditions: dose 4 µg/ml
# Procedure, shortened: as §1
row,Compound,MIC [mg/L]
1,O=C(NNC(=O)[C@@H]1CC[C@@H]2CN1C(=O)N2OS(=O)(=O)O)[C@@H]1CCCNC1 [ZIDEBACTAM],≤ 0.12

# System: Acinetobacter baumannii
# Experiment: Synergistic antibacterial activity against Acinetobacter baumannii PR323 producing OXA-24/40 assessed as meropenem MIC at 4 ug/ml by broth microdilution method
# Type: functional
# Conditions: dose 4 µg/ml
row,Compound,MIC [mg/L]
1,O=C(NNC(=O)[C@@H]1CC[C@@H]2CN1C(=O)N2OS(=O)(=O)O)[C@@H]1CCCNC1 [ZIDEBACTAM],> 16

# System: Acinetobacter baumannii
# Experiment: Synergistic antibacterial activity against Acinetobacter baumannii PR359 producing OXA-23 assessed as cefepime MIC at 8 ug/ml by broth microdilution method
# Type: functional
# Conditions: dose 8 µg/ml
row,Compound,MIC [mg/L]
1,O=C(NNC(=O)[C@@H]1CC[C@@H]2CN1C(=O)N2OS(=O)(=O)O)[C@@H]1CCCNC1 [ZIDEBACTAM],16

# System: Klebsiella pneumoniae
# Experiment: Synergistic antibacterial activity against Klebsiella pneumoniae 1084/1957 producing KPC-3 assessed as cefepime MIC at 4 ug/ml by broth microdilution method
# Type: functional
# Conditions: dose 4 µg/ml
# Procedure, shortened: as §1
row,Compound,MIC [mg/L]
1,O=C(NNC(=O)[C@@H]1CC[C@@H]2CN1C(=O)N2OS(=O)(=O)O)[C@@H]1CCCNC1 [ZIDEBACTAM],≤ 0.12

# System: Klebsiella pneumoniae
# Experiment: Synergistic antibacterial activity against Klebsiella pneumoniae 977/1916 producing KPC-3 assessed as meropenem MIC at 8 ug/ml by broth microdilution method
# Type: functional
# Conditions: dose 8 µg/ml
row,Compound,MIC [mg/L]
1,O=C(NNC(=O)[C@@H]1CC[C@@H]2CN1C(=O)N2OS(=O)(=O)O)[C@@H]1CCCNC1 [ZIDEBACTAM],≤ 0.12

# Reference: ChEMBL document CHEMBL5247575 (J Med Chem, 2018)
